{"data": "Assay results of several laboratories", "target": "Phosphatidylinositol 4,5-bisphosphate 3-kinase catalytic subunit delta isoform (PIK3CD, Homo sapiens, UniProt O00329)", "One construct used (O00329 1-1044)": "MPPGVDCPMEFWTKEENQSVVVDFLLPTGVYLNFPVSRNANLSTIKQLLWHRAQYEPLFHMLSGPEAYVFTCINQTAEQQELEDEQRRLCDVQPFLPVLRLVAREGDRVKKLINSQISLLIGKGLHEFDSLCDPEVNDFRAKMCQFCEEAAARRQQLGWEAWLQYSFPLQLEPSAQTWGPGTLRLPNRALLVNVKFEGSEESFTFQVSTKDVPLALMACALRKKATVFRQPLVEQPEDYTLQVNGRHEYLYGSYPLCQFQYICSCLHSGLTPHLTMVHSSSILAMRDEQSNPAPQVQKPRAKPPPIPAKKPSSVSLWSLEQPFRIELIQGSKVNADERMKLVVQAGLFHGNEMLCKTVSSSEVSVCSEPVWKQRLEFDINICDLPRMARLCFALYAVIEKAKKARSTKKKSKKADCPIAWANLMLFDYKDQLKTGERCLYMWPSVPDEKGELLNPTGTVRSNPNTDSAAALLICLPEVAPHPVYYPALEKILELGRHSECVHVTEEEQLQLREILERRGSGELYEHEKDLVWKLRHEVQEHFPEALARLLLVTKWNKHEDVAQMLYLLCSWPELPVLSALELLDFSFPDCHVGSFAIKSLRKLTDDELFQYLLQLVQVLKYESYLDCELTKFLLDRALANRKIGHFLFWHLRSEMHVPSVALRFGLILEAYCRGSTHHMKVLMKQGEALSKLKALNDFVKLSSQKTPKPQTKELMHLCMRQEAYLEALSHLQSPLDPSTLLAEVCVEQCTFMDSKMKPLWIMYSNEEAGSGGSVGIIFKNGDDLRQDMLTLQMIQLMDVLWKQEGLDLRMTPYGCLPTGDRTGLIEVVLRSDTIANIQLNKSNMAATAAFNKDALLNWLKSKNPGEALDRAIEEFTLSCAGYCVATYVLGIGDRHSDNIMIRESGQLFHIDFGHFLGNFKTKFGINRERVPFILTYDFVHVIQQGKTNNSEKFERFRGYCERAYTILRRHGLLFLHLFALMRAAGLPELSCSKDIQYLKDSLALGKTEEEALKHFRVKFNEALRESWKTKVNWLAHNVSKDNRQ", "note": "Lines come from different studies, so protocols differ."}
{"Structure (SMILES)": "O=C(Nc1c[nH]nc1C(=O)NC1CCNCC1)c1cc(F)cc(F)c1", "observed": "binding", "method": "competition with immobilised ligand", "concentration": "1 µM", "remaining binding [%]": 100}
{"Structure (SMILES)": "Cc1nc(N2CC[C@@H](O)C2)ncc1-c1cc(C(F)(F)F)cc2[nH]ncc12", "observed": "cell-free assay", "method": "competition with immobilised ligand", "concentration": "1 µM", "remaining binding [%]": 72}
{"Structure (SMILES)": "COc1ccnn2ncc(-c3ccnc(N(C)C)n3)c12", "observed": "binding", "concentration": "1 µM", "remaining binding [%]": 68}
{"Structure (SMILES)": "Cc1cc(NC(=O)c2cccc(S(F)(F)(F)(F)F)c2)cc(-n2ccn3nc(-c4cccnc4)cc23)c1", "observed": "cell-free assay", "method": "competition with immobilised ligand", "concentration": "1 µM", "remaining binding [%]": 100}
{"Structure (SMILES)": "CN(C)c1nccc(-c2cnn3ncccc23)n1", "observed": "binding", "concentration": "1 µM", "remaining binding [%]": 85}
{"Structure (SMILES)": "Nc1ncc2c(n1)-c1c([nH]c3ccc(C#CC4CC4)cc13)CCCC2", "observed": "binding", "method": "competition with immobilised ligand", "concentration": "1 µM", "remaining binding [%]": 70}
{"Structure (SMILES)": "O=C(NCCCN1CCOCC1)c1ccc(Nc2nccc(-c3cc4ccccc4s3)n2)cc1", "observed": "binding", "method": "competition with immobilised ligand", "concentration": "1 µM", "remaining binding [%]": 56}
{"Structure (SMILES)": "CSc1cccnc1N1CCN(Cc2nc3ccccc3[nH]2)CC1", "observed": "cell-free assay", "method": "competition with immobilised ligand", "concentration": "1 µM", "remaining binding [%]": 100}
{"Structure (SMILES)": "COc1cnc(Nc2cccc(S(N)(=O)=O)c2)nc1N1CCN(c2ccccc2)C(=O)C1", "observed": "binding", "method": "competition with immobilised ligand", "concentration": "1 µM", "remaining binding [%]": 47}
{"Structure (SMILES)": "COc1ccc2c(c1)O[C@@H](c1ccc(OC)c(OC)c1)C[C@H]2NC(=O)C1(c2ccc3c(c2)OC(F)(F)O3)CC1", "observed": "cell-free assay", "method": "competition with immobilised ligand", "concentration": "1 µM", "remaining binding [%]": 97}
{"Structure (SMILES)": "COc1ncc2cc3ccccc3nc2c1C#N", "observed": "cell-free assay", "method": "competition with immobilised ligand", "concentration": "5 µM", "remaining binding [%]": 98}
{"Structure (SMILES)": "CN(C)c1nccc(-c2cnc3ncccn23)n1", "observed": "binding", "concentration": "1 µM", "remaining binding [%]": 50}
{"Structure (SMILES)": "O=C1NC(c2ccccn2)Sc2ccccc21 (centres unmarked)", "observed": "cell-free assay", "method": "competition with immobilised ligand", "concentration": "1 µM", "remaining binding [%]": 51}
{"Structure (SMILES)": "N[C@@H]1CCN(c2nccc(-c3cnn4ncccc34)n2)C1", "observed": "binding", "concentration": "1 µM", "remaining binding [%]": 100}
{"Structure (SMILES)": "O=C(c1ccc(Nc2nccc(-c3cc4ccccc4s3)n2)cc1)N1CCC(N2CCCC2)CC1", "observed": "binding", "method": "competition with immobilised ligand", "concentration": "1 µM", "remaining binding [%]": 41}
{"Structure (SMILES)": "CN(c1ccnc(CNc2nc(Nc3ccc4c(c3)CC(=O)N4)ncc2C(F)(F)F)n1)S(C)(=O)=O", "observed": "cell-free assay", "method": "competition with immobilised ligand", "concentration": "1 µM", "remaining binding [%]": 77}
{"Structure (SMILES)": "C[C@H]1CCN(c2nccc(-c3cnn4ncccc34)n2)C1", "observed": "binding", "concentration": "1 µM", "remaining binding [%]": 100}
{"Structure (SMILES)": "O=C(NCCCN1CCOCC1)c1ccc(Nc2ncc(Cl)c(-c3ccc(Cl)s3)n2)cc1", "observed": "binding", "method": "competition with immobilised ligand", "concentration": "1 µM", "remaining binding [%]": 100}
{"Structure (SMILES)": "CNC(=O)[C@@H]1CC[C@@H](n2c(-c3ccc4cnccc4c3)nc3ccc(C(=O)NCc4cccc(C(N)=O)c4)cc32)C1", "observed": "binding", "method": "competition with immobilised ligand", "concentration": "1 µM", "remaining binding [%]": 100}
{"Structure (SMILES)": "Cc1cnn2ncc(-c3ccnc(N(C)C)n3)c2c1", "observed": "binding", "concentration": "1 µM", "remaining binding [%]": 100}
